# Screening data deposited in PubChem by Sanford-Burnham Center for Chemical Genomics.
# CXCR6 inh: inhibitors of human CXCR6 receptor | 360,000 tested, 0.36% active | O00574 | CHO-K1 PathHunter CXCR6 beta-arrestin, luminescence | AID 602244 | inhibition, % at 20 µM; in the data active means inhibition above about 34%, passing the limit was not always enough;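 further: antagonist mode with CXCL16 agonist at 10 nM final; 0% = 10 nM CXCL16 with DMSO and 100% = unstimulated wells without agonist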
# H9c2 TAG inh: triacylglycerol accumulation inhibition; H9c2 cells, Nile Red lipid (TAG) fluorescence; cells loaded with 200 µM oleic acid; inhibition, % at 12.5 µM; 230,000 tested, 0.66% active; AID 651582;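 active means pattern-corrected inhibition of lipid staining of at least 50% with the nuclear-stain viability signal not falling by more than 50%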;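 further: 0% = DMSO wells and 100% = triacsin C control wells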
# EBI2 antag: EBI2 (human) antagonism | EBI2 beta-arrestin recruitment, luminescence, 7a,25-OHC stimulated | P32249 | inhibition, % at 5 µM | 360,000 tested, 0.81% active; in the data active means inhibition above about 38%;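 further: enzyme fragment complementation signal reports receptor beta-arrestin coupling in cells; 0% = agonist plus DMSO wells and 100% = wells without agonist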
# APJ ag: APJ receptor agonism | CHO-K1 APJ PathHunter beta-arrestin, luminescence; 0% DMSO wells, 100% apelin | activation, % at 20 µM | 330,000 tested, 0.11% active;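 active means activation more than six SD over the plate average, tested at 20 µM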;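 further: 0% = DMSO alone and 100% = apelin-13 at 10 nM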
#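 Assay system: CHO-K1 APJ beta-arrestin complementation cell line / Compound: single test compound dose, 20 µM final, 1% DMSO / Times: overnight seeding, 90 min compound at 25 °C, 1 h detection / Technique: beta-gal luminescence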
# APJ antagonist: APJ receptor antagonism. P35414. CHO-K1 APJ beta-arrestin complementation, luminescence. inhibition, % at 20 µM. 330,000 tested, 0.32% active;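 active means inhibition above about 40% at 20 µM, limit read from the data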;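 further: cells challenged with 10 nM apelin-13 agonist together with compound; plate controls were apelin-13 plus DMSO wells for no effect and DMSO wells lacking apelin-13 for full effect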
# CCR6 antag: CCR6 (human) receptor antagonism. CHO-K1 CCR6 PathHunter beta-arrestin, luminescence, CCL20-stimulated. inhibition, % at 20 µM. 340,000 tested, 0.49% active. AID 493098;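 active means compounds whose inhibition of the agonist-driven luminescence signal at 20 µM reaches about 50%, limit read from the data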;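 further: cells stimulated with CCL20 at 14 nM final; plate controls were DMSO with CCL20 for no effect and DMSO without agonist for full effect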
# Target sequence (P51684 whole entry, looked up): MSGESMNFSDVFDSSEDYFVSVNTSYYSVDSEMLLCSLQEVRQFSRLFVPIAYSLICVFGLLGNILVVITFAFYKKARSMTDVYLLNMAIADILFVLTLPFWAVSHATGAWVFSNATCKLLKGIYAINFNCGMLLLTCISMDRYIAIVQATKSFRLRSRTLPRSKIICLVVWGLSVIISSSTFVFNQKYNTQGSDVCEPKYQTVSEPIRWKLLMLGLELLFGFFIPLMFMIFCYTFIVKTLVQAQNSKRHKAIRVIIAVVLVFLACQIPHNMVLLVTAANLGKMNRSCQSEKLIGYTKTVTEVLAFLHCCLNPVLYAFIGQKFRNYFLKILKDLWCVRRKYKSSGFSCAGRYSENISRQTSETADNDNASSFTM
# An asterisk follows results filed as active; . = no result shown. A selection: hits, their analogues and other compounds. The true share with any hit is near 1.9%.
SMILES,CXCR6 inh,H9c2 TAG inh,EBI2 antag,APJ ag,APJ antagonist,CCR6 antag
C=CCOc1ccc(/C=C2/C(=N)N3N=C(CC(=O)N4CCCC4)SC3=NC2=O)cc1OC,0.3,.,5.0,-2.2,9.7,10.6
C/C(N=Nc1nc2ccccc2s1)=N\Nc1ccccc1O,49.6*,58.0*,18.0,-10.5,36.0,65.3*
O=C(C#Cc1ccccc1)c1cccc([N+](=O)[O-])c1,91.2*,.,32.3,-0.3,35.1,93.4*
C[C@H]1COC(=O)[C@@H](CC(=O)OC(C)(C)C)C/C=C\C[C@@H](CC(=O)N(CCO)Cc2ccccc2)C(=O)N1,-4.4,-13.9,4.0,0.5,5.5,3.7
COc1ccccc1OCC(=O)NCC1CCCN(Cc2cnn(C)c2C)C1 (centres undefined),-10.6,3.5,-11.5,3.6,8.4,4.5
O=C(c1ccc(Cl)cc1)N1CCN(c2ccnc3cc(Cl)ccc23)CC1,-15.3,-16.3,50.6*,.,.,7.8
Nc1ccccc1Sc1nc2ccccc2[nH]1,-12.9,2.6,64.3*,2.5,-5.1,-7.0
CCN(CC)S(=O)(=O)c1ccc(C(=O)NC(=S)N2CCCCC2C)cc1 (centres undefined),11.4,-2.7,3.9,.,.,.
CCOc1ccc(NC(=O)CSc2nc3ccsc3c(=O)n2Cc2ccc(C(=O)O)cc2)cc1,-6.3,-5.3,-6.4,.,.,.
Cc1ccc(NC(=O)CCNS(=O)(=O)c2ccc(Br)s2)cc1,1.0,.,7.2,-2.6,13.7,27.0
COc1cc(/C=C2/C(=O)ON=C2c2ccccc2)ccc1O,33.1,.,-5.3,-3.9,24.6,55.1*
O=[N+]([O-])c1cnc(Sc2ccncn2)c([N+](=O)[O-])c1,100.2*,-6.1,-11.8,.,.,.
COc1cc(C#Cc2c(-c3cncn3C)n(C)c3ccc(-c4ccc(OC)nc4)cc23)cc(OC)c1,-4.1,103.1*,-1.0,1.9,-11.0,-14.7
CCn1nc(C(=O)OCC(=O)N(CCC#N)c2ccccc2)c2ccccc2c1=O,1.4,5.5,-26.9,-0.7,11.6,11.0
COc1ccc(N(C)S(=O)(=O)c2cccc(C(=O)NCC(c3cccs3)N(C)C)c2)cc1 (centres undefined),8.4,4.1,5.7,-8.2,-44.2,6.3
CC(=O)Oc1ccc(Cl)cc1CN(C(C)=O)C1CCCCC1,-3.8,-6.2,9.6,.,.,5.7
Cc1ccc2cccc(OCC(=O)Nc3ccc4c(c3)OCO4)c2n1,7.4,-18.4,-2.2,-0.4,9.9,0.8
CCN1/C(=C/C=C/c2oc3ccc(-c4ccccc4)cc3[n+]2CC)Oc2ccc(-c3ccccc3)cc21,22.4,-499.5,-9.6,-1.0,10.8,59.8*
O=C(/C=C/c1ccc(O)c(O)c1)c1ccc(S(=O)(=O)N2CCCCCC2)cc1,28.8,.,9.5,-5.7,41.9*,62.5*
CC(C)NC(=O)c1cc(C2CCCCN2S(=O)(=O)c2cccs2)on1 (centres undefined),0.8,19.4,-0.8,.,.,.
CCOC(=O)CN1C(=O)S/C(=C/c2cccc([N+](=O)[O-])c2O)C1=O,36.0,.,19.2,-8.1,32.1,56.0*
CC(=O)Oc1ccc(N(C(C)=O)S(=O)(=O)c2ccc(C)c([N+](=O)[O-])c2)cc1,-15.2,5.3,-18.8,4.2,-17.6,-5.1
Cc1cc(=O)c(C(=O)Nc2cccc(C(=O)NC3CC3)c2)nn1-c1ccccc1,2.3,13.1,-23.8,.,.,.
O=C(CNc1ccc(Br)cc1)NC(=O)NC1CCCCC1,-4.0,-13.4,8.9,-3.8,-6.2,27.9
C=CCn1c(N)c(C(=O)OC(C)(C)C)c2nc3ccccc3nc21,5.0,0.7,1.4,-9.7,49.8*,18.8
SMILES,CXCR6 inh,H9c2 TAG inh,EBI2 antag,APJ ag,APJ antagonist,CCR6 antag
O=C(c1nnsc1S(=O)c1ccc(Cl)cc1)N1CCOCC1 (centres undefined),66.6*,85.5,26.6,-1.5,23.9,73.8*
C=CCOC(=O)C(C#N)c1nc2ccccc2nc1N1CCN(c2ccccc2OC)CC1 (centres undefined),13.8,.,24.2,-2.3,12.5,52.4*
CCOc1ccccc1OCCCC(=O)NNC(=O)c1cc(C)oc1C,8.5,-5.3,-5.5,-0.2,-5.0,-9.3
Cc1ccc(-c2oc3ccccc3c(=O)c2O)cc1,51.8*,9.8,6.0,-5.7,-11.7,43.4
Cc1cc(-c2ccc(N=Nc3c(S(=O)(=O)O)cc4cc(S(=O)(=O)O)cc(N)c4c3O)c(C)c2)ccc1N=Nc1c(S(=O)(=O)O)cc2cc(S(=O)(=O)O)cc(N)c2c1O,.,.,.,-16.5,78.0*,.
COc1ccccc1-c1nnc(SCC(=O)Nc2ccc(N3CCOCC3)cc2)n1N,-6.2,6.1,-7.4,0.0,4.4,7.6
COc1ccc(C(=O)N/C(N)=N/c2nc3ccccc3o2)cc1,-8.7,16.3,9.9,-0.6,5.9,-8.1
O=C1/C(=C/c2ccccc2)CN(C(=O)CCN2CCOCC2)C/C1=C\c1ccccc1,31.1,13.7,18.1,.,.,52.6*
Cn1c(=O)c([N+](=O)[O-])c(Cl)c2ccccc21,88.4*,98.0,16.0,.,.,100.8*
COc1ccc(CCNC(=O)COC(=O)c2cccs2)cc1,-2.6,16.0,4.0,-4.3,3.3,3.9
Cc1ccc(C(=O)c2c(C)oc3c2C(=O)C(=O)c2ccccc2-3)cc1,32.4,82.4,-21.6,13.6*,-23.2,71.6*
CCOC(=O)COc1ccc2ccccc2c1/C=C/[N+](=O)[O-],17.3,1.7,20.8,.,.,74.7*
COc1ccccc1NC(=O)N(C)C[C@@H]1OCc2cnnn2CCCC(=O)N([C@H](C)CO)C[C@H]1C,7.2,11.2,-5.1,.,.,.
CN(C)c1ccc(/C=C/c2ccc3c4ccccc4ccc3[n+]2-c2ccccc2)cc1,62.3*,66.9*,45.5*,.,.,83.2*
Cc1ccc(OCCSc2nc3ccccc3n2CC(=O)O)cc1C,1.7,.,-6.2,-0.5,14.7,12.2
Cc1ccc2nc3cc([N+](=O)[O-])cc([N+](=O)[O-])c3cc2c1,22.9,91.1,53.4*,.,.,49.6
CCN(CC)C(=O)Cn1cnc2sc(C(=O)NCCCN3CCOCC3)c(C)c2c1=O,0.7,.,0.4,-1.6,7.0,7.7
O=C1/C(=C/c2cccc(O)c2)SC(=S)N1CC1CCCO1 (centres undefined),6.5,-11.9,-6.6,-4.3,8.0,6.8
O=C1C(Cl)=C(Nc2ccccc2)C(=O)c2ccccc21,35.7,.,25.4,.,.,53.1*
COc1ccc(C(C(=O)NC(C)(C)C)N(CCO)C(=O)CCC(=O)Nc2cc(C)on2)cc1 (centres undefined),-1.1,.,2.0,-1.0,15.0,6.0
C/C(=N/Nc1cc(-c2ccccc2)nc(-c2ccccc2)n1)c1ccc(O)cc1,14.7,.,60.1*,-1.4,-17.9,-8.4
CC(C)N1C(=O)/C(=C\c2nc3ccccc3c(=O)n2-c2ccccc2)c2ccccc21,11.9,.,55.5*,.,.,23.6
